Experimental data as given in ChEMBL document CHEMBL4308900, “Synthesis and identification of 2,4-bisanilinopyrimidines bearing 2,2,6,6-tetramethylpiperidine-N-oxyl as potential Aurora A inhibitors” (Bioorg Med Chem, 2019).
Activity calls are given as the source filed them. The calls are words filed in the database; no cut-off is given here.

Key:
HeLa [1] = assay: Cell cycle arrest in human HeLa cells assessed as accumulation at S phase at 1 uM after 12 hrs by propidium iodide staining-based flow cytometric analysis (reference value: 5.74%); type: functional
How it was run: (§1)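 HeLa cells exposed 12 h to 1 or 5 μM compound diluted from DMSO (DMSO control), fixed, stained with propidium iodide; DNA content measured by flow cytometry and G1, S, G2/M fractions calculated from the DNA histogram.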

HeLa [2] = assay: Cell cycle arrest in human HeLa cells assessed as accumulation at G2/M phase at 5 uM after 12 hrs by propidium iodide staining-based flow cytometric analysis (reference value: 23.57%); type: functional; how it was run: as §1
HeLa [3] = assay: Induction of apoptosis in human HeLa cells assessed as necrotic cells at 5 uM after 12 hrs by Annexin V-FITC/propidium iodide staining-based flow cytometric analysis (reference value: 5.92%); type: functional
HeLa [4] = assay: Induction of apoptosis in human HeLa cells assessed as late apoptotic cells at 0.1 uM after 12 hrs by Annexin V-FITC/propidium iodide staining-based flow cytometric analysis (reference value: 2.32%); type: functional
HeLa [5] = assay: Induction of apoptosis in human HeLa cells assessed as early apoptotic cells at 5 uM after 12 hrs by Annexin V-FITC/propidium iodide staining-based flow cytometric analysis (reference value: 0.75%); type: functional
Aurora kinase B [6] = target: T1, Aurora kinase B (Homo sapiens, UniProt Q96GD4); assay: Inhibition of Aurora B phosphorylation at Thr232 residue in human HeLa cells at <10 nM after 12 hrs by ELISA; type: cell-based
How it was run: (§2)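 HeLa cells grown 12 h in 6-well dishes with compound diluted from DMSO at several concentrations; whole-cell lysate captured on anti-Aurora A or B antibody-coated wells, HRP-labelled detection, TMB substrate, stopped with sulphuric acid, absorbance at 450 nm.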

HeLa [7] = assay: Cell cycle arrest in human HeLa cells assessed as accumulation at G2/M phase at 1 uM after 12 hrs by propidium iodide staining-based flow cytometric analysis (reference value: 23.57%); type: functional; how it was run: as §1
HeLa [8] = assay: Induction of apoptosis in human HeLa cells assessed as upregulation of caspase-3 protein expression up to 5 uM after 12 hrs by Western blot analysis; type: functional, cell-based
How it was run: (§3)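 HeLa cells treated 12 h (0.1, 1, 5 μM for apoptosis proteins); lysed in Tris pH 7.5/NP-40/SDS buffer with protease inhibitors, equal protein on 10% SDS-PAGE, PVDF, 5% BSA block, primary antibodies overnight at 4 °C, β-actin loading control; mean ± SD.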

Aurora kinase A = target: T2, Aurora kinase A (Homo sapiens, UniProt O14965); assay: Inhibition of Aurora A phosphorylation at Thr288 residue in human HeLa cells after 12 hrs by ELISA; type: cell-based
T2 sequence (O14965 whole entry): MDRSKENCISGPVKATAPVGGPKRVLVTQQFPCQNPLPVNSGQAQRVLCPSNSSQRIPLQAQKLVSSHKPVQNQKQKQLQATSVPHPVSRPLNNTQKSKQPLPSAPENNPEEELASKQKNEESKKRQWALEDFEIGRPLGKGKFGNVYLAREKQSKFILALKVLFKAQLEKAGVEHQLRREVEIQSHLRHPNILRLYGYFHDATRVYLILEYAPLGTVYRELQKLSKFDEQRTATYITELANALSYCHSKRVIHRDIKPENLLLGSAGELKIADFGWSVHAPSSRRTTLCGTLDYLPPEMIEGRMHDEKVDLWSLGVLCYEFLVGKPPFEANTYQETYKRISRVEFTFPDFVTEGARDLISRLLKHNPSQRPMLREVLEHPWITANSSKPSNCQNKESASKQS

HeLa [9] = assay: Induction of apoptosis in human HeLa cells assessed as late apoptotic cells at 1 uM after 12 hrs by Annexin V-FITC/propidium iodide staining-based flow cytometric analysis (reference value: 2.32%); type: functional
HeLa [10] = assay: Cell cycle arrest in human HeLa cells assessed as decrease in cyclin B1 protein expression up to 5 uM after 12 hrs by Western blot analysis; type: functional, cell-based; how it was run: as §3
Homo sapiens = species: Homo sapiens; assay: Selectivity ratio of IC50 for Aurora B (unknown origin) to IC50 for Aurora A (unknown origin)
HeLa [11] = assay: Cell cycle arrest in human HeLa cells assessed as accumulation at G2/M phase after 12 hrs by propidium iodide staining-based flow cytometric analysis; type: functional; how it was run: as §1
[12] = target: T3, Aurora kinase A (Homo sapiens) (UniProt O14965); assay: Inhibition of Aurora A phosphorylation at Thr288 residue in human HeLa cells at <10 nM after 12 hrs by ELISA; type: cell-based; how it was run: as §2
T3 sequence (whole entry): T2 sequence (O14965 whole entry)

HeLa [13] = assay: Disruption of spindle formation in human HeLa cells assessed as shrinkage of microtubule spindles at 1 uM after 24 hrs by DAPI staining based immunofluorescence microscopic analysis; type: functional, cell-based
How it was run: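 HeLa cells on coverslips treated 24 h (0.1 or 1 μM; DMSO control); fixed in 4% paraformaldehyde, permeabilised in 0.1% Triton X-100 with 2% BSA, anti-α-tubulin overnight at 4 °C, FITC secondary 2 h room temperature, DAPI for DNA; confocal imaging.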

HepG2 = assay: Antiproliferative activity against human HepG2 cells after 48 hrs by MTT assay; type: functional; details: HepG2, 48 h
How it was run: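 MTT assay: cells attached 4–6 h at 37 °C, 5% CO2, then exposed 48 h to graded concentrations from DMSO stocks; 5 mg/mL MTT added for 4 h, formazan dissolved in DMSO, absorbance at 490 nm. GI50 from log plot of percent of control versus concentration; mean of three independent experiments.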

Aurora kinase B [14] = target: T1, Aurora kinase B; assay: Inhibition of Aurora B phosphorylation at Thr232 residue in human HeLa cells after 12 hrs by ELISA; type: cell-based

T1 sequence (Q96GD4 whole entry): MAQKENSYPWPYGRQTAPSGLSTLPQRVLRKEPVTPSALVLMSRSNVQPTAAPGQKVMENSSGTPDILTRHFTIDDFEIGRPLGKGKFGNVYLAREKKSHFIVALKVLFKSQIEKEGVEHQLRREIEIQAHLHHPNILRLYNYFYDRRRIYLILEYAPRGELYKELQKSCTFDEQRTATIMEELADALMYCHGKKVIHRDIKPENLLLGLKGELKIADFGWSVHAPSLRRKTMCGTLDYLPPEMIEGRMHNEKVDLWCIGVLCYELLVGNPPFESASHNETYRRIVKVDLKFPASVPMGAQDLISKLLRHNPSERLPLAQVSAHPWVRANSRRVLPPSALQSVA

CC1(C)CC(NC(=O)c2ccc(Nc3ncc(F)c(Nc4ccc(C(=O)Nc5ccccc5Cl)cc4)n3)cc2)CC(C)(C)N1[O]
Activity (HeLa [1]): 11.33%
Activity (HeLa [2]): 60.33%
Activity (HeLa [3]): 10.75%
Activity (HeLa [4]): 2.94%
Activity (HeLa [5]): 4.85%
inhibition (Aurora kinase B [6]): inactive
Activity (HeLa [7]): 40.67%
Activity (HeLa [8]): Active
IC50 (Aurora kinase A): 8 nM
Activity (HeLa [9]): 8.06%
Activity (HeLa [10]): Active
Ratio IC50 (Homo sapiens): 42
Activity (HeLa [11]): Dose-dependent effect
inhibition [12]: inactive
Activity (HeLa [13]): Active
GI50 (HepG2): 1200 nM
IC50 (Aurora kinase B [14]): 538 nM
